In ChEMBL document CHEMBL3091462 (J Nat Prod, 2013):
Activity calls are given as the source filed them. The calls are words filed in the database; no cut-off is given here.

How the values were obtained:
SW-620 [1] = test: Cell cycle arrest in human SW620 cells assessed as accumulation at G2/M phase at 10 uM after 48 hrs using propidium iodide staining by flow cytometry (reference value: 9.1 +/- 0.3%); format: functional
SW-620 [2] = test: Cell cycle arrest in human SW620 cells assessed as accumulation at S phase after 48 hrs using propidium iodide staining by flow cytometry; format: functional, cell-based
SW-620 [3] = test: Effect on Cdk inhibitor gene expression in p53 deficient human SW620 cells at 0.5 to 10 uM after 24 hrs by immunoblotting; format: functional, cell-based
HCT-116 [4] = test: Induction of apoptosis in human HCT116 cells at 10 uM after 48 hrs using Annexin V-FITC and propidium iodide staining by flow cytometry (reference value: 7.6 +/- 3%); format: functional
Outline: (§1)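 Subconfluent cells in RPMI 1640 + 10% FBS treated with 0–10 μM for 48 h. Harvested cells incubated 10 min with FITC-annexin V/PI, then analysed by flow cytometry (488/525 nm for annexin V-FITC, 488/675 nm for PI). Reported as % apoptotic cells, means ± SD of three experiments in triplicate.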

HCT-116 [5] = test: Cell cycle arrest in human HCT116 cells assessed as accumulation at S phase at 10 uM after 48 hrs using propidium iodide staining by flow cytometry (reference value: 36.3 +/- 1.7%); format: functional
SW-620 [6] = test: Cytotoxicity against human SW620 cells assessed as cell viability at 0.1 to 2 uM after 24 to 72 hrs; format: functional, cell-based
Outline: (§2)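 Cells seeded at 10^5 per well in RPMI 1640/10% FBS at 37 °C. Subconfluent cells exposed to 0, 0.1, 0.5, 1, 2, 5 or 10 μM for 48 h, or to 10 μM for 24, 48 and 72 h; ethanol vehicle, at most 0.01% v/v final. Cells trypsinized and counted by hemocytometer. Viability as % of control, means ± SD, three experiments in triplicate.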

SW-620 [7] = test: Cytotoxicity against human SW620 cells expressing p21 siRNA at 10 uM after 24 hrs by trypan blue staining; format: functional, cell-based
Outline: (§3)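 Cells plated at 5 × 10^4 per well and transfected with 100 nM scrambled or p21 siRNA in OPTI-MEM for 4 h. Complete RPMI medium was added and cells grown a further 24 h, then exposed to 10 μM for 24 h. Viability measured by direct count after trypan blue staining. Morphology viewed by phase-contrast at 200×. Means ± SD, three experiments in triplicate.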

SW-620 [8] = test: Cytotoxicity against human SW620 cells at 0.5 to 10 uM; format: functional, cell-based; conditions: TDE = time-dependent effect
Outline: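 SW-620 cells seeded at 10^5 per well in RPMI 1640 + 10% FBS at 37 °C, then treated when subconfluent with 0–10 μM for 48 h (or 10 μM for 24–72 h). Ethanol vehicle, at most 0.01% v/v final. Cells trypsinized and counted on a hemocytometer. Result given as % of control, means ± SD of three experiments in triplicate.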

HCT-116 [9] = test: Antitumor activity against human HCT116 cells xenografted in BALB/c-nude mouse assessed as reduction of tumor volume at 100 mg/kg, po administered every other day from day 2 to 21; format: functional, organism-based; set-up: dose 100 mg/kg
Outline: (§4)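 Male BALB/c-nude mice; 2 × 10^6 tumour cells in 0.2 mL PBS injected intradermally into the flank on day 0, n = 10 per group. Oral dosing every other day for 3 weeks, starting 2 days after inoculation. Caliper tumour volume = (width)2 × length/2, measured periodically. Tumours excised and weighed at day 21. Means ± SE.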

HCT-116 [10] = test: Induction of apoptosis in human HCT116 cells assessed as increase of expression of cleaved caspase-9 and caspase-3 after 24 hrs by immunoblotting; format: functional, cell-based
Outline: (§5)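 HCT-116 or SW-620 cells treated with 0–10 μM for 24 h, lysed, and run on 15% SDS-PAGE immunoblots. Probed for Bcl-2 (1:1000), Bax (1:500), caspase-9/-3 and their cleaved forms (1:1000), and β-actin (1:1000). Bands quantified by densitometry; means ± SD of three experiments in duplicate.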

SW-620 [11] = test: Induction of apoptosis in human SW620 cells at 5 uM after 48 hrs using Annexin V-FITC and propidium iodide staining by flow cytometry (reference value: 3.8 +/- 2.1%); format: functional; outline: as §1
HCT-116 [12] = test: Induction of apoptosis in human HCT116 cells expressing p21 siRNA assessed as increase of expression of cleaved caspase-9 and caspase-3 at 10 uM after 24 hrs by immunoblotting; format: functional, cell-based
Outline: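 Cells transfected with 100 nM scrambled or p21 siRNA for 4 h, then grown 24 h in complete medium and treated with 10 μM for 24 h. p21, caspase-9/-3 and cleaved forms analysed by 15% SDS-PAGE immunoblot with densitometry. Means ± SD, three experiments in triplicate.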

SW-620 [13] = test: Cytotoxicity against human SW620 cells assessed as cell death at 2 uM after 48 hrs; format: functional, cell-based; outline: as §2
HCT-116 [14] = test: Induction of apoptosis in human HCT116 cells expressing p21 siRNA assessed as change in cell morphology at 10 uM after 24 hrs by phase-contrast microscopic analysis; format: functional, cell-based; outline: as §3
HCT-116 [15] = test: Cell cycle arrest in human HCT116 cells assessed as accumulation at S phase at 1 uM after 48 hrs using propidium iodide staining by flow cytometry (reference value: 36.3 +/- 1.7%); format: functional
HCT-116 [16] = test: Cytotoxicity against human HCT116 cells assessed as cell viability at 10 uM after 48 to 72 hrs; format: functional, cell-based; outline: as §2
SW-620 [17] = test: Cytotoxicity against human SW620 cells assessed as cell viability at 10 uM after 48 to 72 hrs; format: functional, cell-based; outline: as §2
HCT-116 [18] = test: Cell cycle arrest in human HCT116 cells assessed as accumulation at G0/G1 phase at 10 uM after 48 hrs using propidium iodide staining by flow cytometry (reference value: 56.7 +/- 1.9%); format: functional
HCT-116 [19] = test: Cell cycle arrest in human HCT116 cells assessed as accumulation at S phase after 48 hrs using propidium iodide staining by flow cytometry; format: functional, cell-based
HCT-116 [20] = test: Cell cycle arrest in human HCT116 cells assessed as accumulation at G2/M phase at 1 uM after 48 hrs using propidium iodide staining by flow cytometry (reference value: 7.1 +/- 0.3%); format: functional
SW-620 [21] = test: Induction of apoptosis in human SW620 cells assessed as reduction of Bcl-2 protein expression at 0.5 to 10 uM after 24 hrs by immunoblotting; format: functional, cell-based; outline: as §5
SW-620 [22] = test: Antitumor activity against human SW620 cells xenografted in BALB/c-nude mouse assessed as reduction of tumor volume at 100 mg/kg, po administered every other day from day 2 to 21; format: functional, organism-based; set-up: dose 100 mg/kg; outline: as §4
HCT-116 [23] = test: Cell cycle arrest in human HCT116 cells assessed as accumulation at S phase at 0.1 uM after 48 hrs using propidium iodide staining by flow cytometry (reference value: 36.3 +/- 1.7%); format: functional
SW-620 [24] = test: Decrease of cyclin A expression in human SW620 cells after 24 hrs by immunoblotting; format: functional, cell-based
Outline: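 HCT-116 or SW-620 cells exposed to 0–10 μM for 24 h. Cells lysed in Tris/NaCl/EDTA/1% Triton X-100 buffer with protease and phosphatase inhibitors at 4 °C, protein measured by BCA. Lysates run on 10–12.5% SDS-PAGE and immunoblotted, ECL detection. Cdk2, cyclin A and cyclin E antibodies used at 1:500; β-actin as loading control.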

HCT-116 [25] = test: Cytotoxicity against human HCT116 cells assessed as cell viability at 0.1 to 2 uM after 24 to 72 hrs; format: functional, cell-based; outline: as §2

With `CC(C)c1cccc(=O)c(O)c1` [HINOKITIOL] the Activity (SW-620 [1]) was 1.5%, the Activity (SW-620 [2]) was “Dose-dependent effect” and the Activity (SW-620 [3]) was “inactive”. For the same compound, the Activity (HCT-116 [4]) was 24.7%, the Activity (HCT-116 [5]) was 53.8% and the Activity (SW-620 [6]) was “Active”. For the same compound, the Activity (SW-620 [7]) was “inactive”, the Activity (SW-620 [8]) was “tde” and the Activity (HCT-116 [9]) was “Active”. For the same compound, the Activity (HCT-116 [10]) was “Dose-dependent effect”, the Activity (SW-620 [11]) was 53.1% and the Activity (HCT-116 [12]) was “inactive”. For the same compound, the Activity (SW-620 [13]) was “Active”, the Activity (HCT-116 [14]) was “inactive” and the Activity (HCT-116 [15]) was 37.2%. The Activity (HCT-116 [16]) was “Active”, the Activity (SW-620 [17]) was “Active” and the Activity (HCT-116 [18]) was 38.8%. For the same compound, the Activity (HCT-116 [19]) was “Dose-dependent effect”, the Activity (HCT-116 [20]) was 7.7% and the Activity (SW-620 [21]) was “Active”. The Activity (SW-620 [22]) was “Active”, the Activity (HCT-116 [23]) was 34.4% and the Activity (SW-620 [24]) was “Dose-dependent effect”. For the same compound, the Activity (HCT-116 [25]) was “Active”.
